# Tests used:
# Type in all cases: functional
# Details in all cases: TLX-5, ip, 72 h, route intraperitoneal
# [1] = Antitumor activity against mouse TLX5 cells allografted in CBA/LAC mouse assessed as increase in life span at 12.5 mg/kg, ip from day 3 to 7 from tumor inoculation relative to control
# Method in brief: (§1)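 TLX5 lymphoma cells implanted subcutaneously in the inguinal region of female CBA/LAC mice. Drug given as a freshly made solution in acetone–arachis oil 10/90 (v:v), intraperitoneally once daily from day 3 to 7 after tumour inoculation. Five animals per dose level, ten controls. Read-out was %ILS over controls, with analysis of variance used for significance.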
# [2] = Antitumor activity against mouse TLX5 cells allografted in CBA/LAC mouse assessed as increase in life span at 25 mg/kg, ip from day 3 to 7 from tumor inoculation relative to control; method in brief: as §1
# [3] = Antitumor activity against mouse TLX5 cells allografted in CBA/LAC mouse assessed as increase in life span at 50 mg/kg, ip from day 3 to 7 from tumor inoculation relative to control; method in brief: as §1
# [4] = Antitumor activity against mouse TLX5 cells allografted in CBA/LAC mouse assessed as increase in life span at 100 mg/kg, ip from day 3 to 7 from tumor inoculation relative to control; method in brief: as §1
# [5] = Antitumor activity against mouse TLX5 cells allografted in CBA/LAC mouse assessed as increase in life span at 200 mg/kg, ip from day 3 to 7 from tumor inoculation relative to control; method in brief: as §1
# [6] = Antitumor activity against mouse TLX5 cells allografted in CBA/LAC mouse assessed as increase in life span at 400 mg/kg, ip from day 3 to 7 from tumor inoculation relative to control; method in brief: as §1
# [7] = Antitumor activity against mouse TLX5 cells allografted in CBA/LAC mouse assessed as increase in life span at 10 mg/kg, ip from day 3 to 7 from tumor inoculation relative to control; method in brief: as §1
# [8] = Antitumor activity against mouse TLX5 cells allografted in CBA/LAC mouse assessed as increase in life span at 20 mg/kg, ip from day 3 to 7 from tumor inoculation relative to control; method in brief: as §1
# [9] = Antitumor activity against mouse TLX5 cells allografted in CBA/LAC mouse assessed as increase in life span at 40 mg/kg, ip from day 3 to 7 from tumor inoculation relative to control; method in brief: as §1
# [10] = Antitumor activity against mouse TLX5 cells allografted in CBA/LAC mouse assessed as increase in life span at 80 mg/kg, ip from day 3 to 7 from tumor inoculation relative to control; method in brief: as §1
# [11] = Antitumor activity against mouse TLX5 cells allografted in CBA/LAC mouse assessed as increase in life span at 160 mg/kg, ip from day 3 to 7 from tumor inoculation relative to control; method in brief: as §1
# [12] = Antitumor activity against mouse TLX5 cells allografted in CBA/LAC mouse assessed as increase in life span at 2.5 mg/kg, ip from day 3 to 7 from tumor inoculation relative to control; method in brief: as §1
# [13] = Antitumor activity against mouse TLX5 cells allografted in CBA/LAC mouse assessed as increase in life span at 5 mg/kg, ip from day 3 to 7 from tumor inoculation relative to control; method in brief: as §1
# [14] = Antitumor activity against mouse TLX5 cells allografted in CBA/LAC mouse assessed as increase in life span at 6.25 mg/kg, ip from day 3 to 7 from tumor inoculation relative to control; method in brief: as §1
# [15] = Antitumor activity against mouse TLX5 cells allografted in CBA/LAC mouse assessed as increase in life span at 800 mg/kg, ip from day 3 to 7 from tumor inoculation relative to control; method in brief: as §1
# [16] = Antitumor activity against mouse TLX5 cells allografted in CBA/LAC mouse assessed as increase in life span at 3.12 mg/kg, ip from day 3 to 7 from tumor inoculation relative to control; method in brief: as §1
SMILES,ILS at 12.5 mg/kg [1],ILS at 25 mg/kg [2],ILS at 50 mg/kg [3],ILS at 100 mg/kg [4],ILS at 200 mg/kg [5],ILS at 400 mg/kg [6],ILS at 10 mg/kg [7],ILS at 20 mg/kg [8],ILS at 40 mg/kg [9],ILS at 80 mg/kg [10],ILS at 160 mg/kg [11],ILS at 2.5 mg/kg [12],ILS at 5 mg/kg [13],ILS at 6.25 mg/kg [14],ILS at 800 mg/kg [15],ILS at 3.12 mg/kg [16]
CN(C)/N=N/c1ccc(C(=O)N/N=C/c2ccccc2[N+](=O)[O-])cc1,44%,40%,49%,51%,57%,59%,,,,,,,,,,
CCOc1ccc(/C=N/NC(=O)c2ccc(/N=N/N(C)C)cc2)cc1,0%,13%,29%,50%,65%,63%,,,,,,,,,,
CN(C)/N=N/c1ccc(C(=O)NN)cc1,,,,,,,59%,55%,57%,44%,-46%,,,,,
CCCN(CCC)NC(=O)c1ccc(/N=N/N(C)C)cc1,,,,,,,0%,20%,-32%,,,-3.7%,-3.7%,,,
CN(C)/N=N/c1ccc(C(=O)Nn2cnnc2)cc1,-1%,32%,47%,49%,28%,-14%,,,,,,,,,,
CN(C)/N=N/c1ccc(C(N)=O)cc1,14%,55%,51%,47%,3.9%,-61%,,,,,,,,,,
CN(C)/N=N/c1ccc(C(=O)N/N=C/c2ccccc2)cc1,26%,24%,49%,36%,1.8%,-26%,,,,,,,,,,
CCO/C=N/NC(=O)c1ccc(/N=N/N(C)C)cc1,13%,30%,43%,-27%,,,,,,,,,,,,
CN(C)/N=N/c1ccc(C(=O)N/N=C/c2ccc(Br)cc2)cc1,7.6%,21%,52%,52%,60%,-35%,,,,,,,,,,
CN(C)/N=N/c1ccc(S(=O)(=O)Nn2cnnc2)cc1,0.9%,4.6%,0.9%,4.6%,16%,14%,,,,,,,,,,
CN(C)/N=N/c1ccc(C(=O)N/N=C/c2ccc([N+](=O)[O-])cc2)cc1,-1%,-1%,8.7%,16%,26%,20%,,,,,,,,,,
CCCNC(=O)NNC(=O)c1ccc(/N=N/N(C)C)cc1,-1%,10%,61%,44%,49%,-44%,,,,,,,,,,
CN(C)/N=N/c1ccc(C(=O)N=[N+]=[N-])cc1,4.6%,21%,46%,51%,-72%,,,,,,,,,-1%,,
CCNC(=S)NNC(=O)c1ccc(/N=N/N(C)C)cc1,-1%,16%,18%,55%,-31%,,,,,,,,,,,
CN(C)/N=N/c1ccc(S(=O)(=O)N(C)C)cc1,0%,7.5%,9.4%,34%,-36%,,,,,,,,,,,
COc1ccc(/C=N/NC(=O)c2ccc(/N=N/N(C)C)cc2)c(OC)c1,1.9%,19%,48%,52%,35%,-33%,,,,,,,,,,
CN(C)/N=N/c1ccc(C(=O)N/N=C/c2ccc(Cl)cc2)cc1,4.6%,14%,40%,44%,51%,-23%,,,,,,,,,,
CN(C)/N=N/c1ccc(C(=O)NNC(O)c2ccc([N+](=O)[O-])cc2)cc1 (stereo not drawn),,6.5%,12%,74%,83%,71%,,,,,,,,,44%,
CN(C)/N=N/c1ccc(C(=O)N/N=C/c2ccc(I)cc2)cc1,11%,15%,40%,54%,-38%,,,,,,,,,,,
CN(C)/N=N/c1ccc(S(=O)(=O)N(CCCl)CCCl)cc1,-1%,0%,2.9%,-3.7%,,,,,,,,,,-3.7%,,-3.7%
